This is a sample that favours compounds with a hit; in the whole collection about 1.6% have one here.
procasp7 counter – counter-screen for procaspase-3 activators: activators of human procaspase-7; P55210; recombinant procaspase-7, Ac-DEVD-pNA absorbance 405 nm; D23A/D198A/D206A triple mutant, cannot self-cleave; scale: DMSO 0, 5 µM enzyme 100; activation, % at 8.5 µM; actives 0.093% (n = 330,000);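 active means percent activation above the screen-wide mean plus 3 SD, cut at about 25% in these data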
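System: Uncleavable procaspase-7 mutant enzyme; Amount: 2 µM procaspase-7 mutant as dispensed; Schedule: 1 h compound preincubation, 2 h substrate cleavage, 25 °C; Measured by: 405 nm absorbance of p-nitroaniline; Evaluation: percent activation from buffer-corrected 0–120 min absorbance change; Control set: low DMSO alone, high DMSO plus 5 µM PC-7.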
Neddylation inh – cullin neddylation inhibition; P61081+Q13564; TR-FRET cullin neddylation, biochemical; calls only at 25 µM; actives 0.58% (n = 360,000); AID 651699; in the data active means inhibition above about 36%
KLK7 zymogen act – proKLK7 (human) activation, primary screen | purified proKLK7, EDANS-DABCYL substrate fluorescence; 100% is mature enzyme control, 0% vehicle | activation, % at 7 µM | actives 0.9% (n = 370,000) | AID 652039;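 active means activation above the mean of all tested compounds plus 3 SD, computed per campaign excluding outliers beyond control limits, cut at about 13% in these data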
proCasp3 act – activators of human procaspase-3; actives 0.11% (n = 330,000); P42574; recombinant procaspase-3 D3A, Ac-DEVD-pNA absorbance 405 nm; activation, % at 8.5 µM;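 active means activation above the mean of all tested compounds plus 3 SD, cut at about 21% in these data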
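System: Procaspase-3 D3A mutant. Medium: Zinc-free 300 mM NaCl, 50 mM HEPES, 0.01% Triton X-100. Schedule: 1 h preincubation plus 2 h reaction at 25 °C. Measured by: 405 nm absorbance of p-nitroaniline, reads at 0 and 120 min. Read-out: percent activation relative to control range.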
proKLK7 act conf – confirmation of human kallikrein-7 zymogen activators | shares compounds with KLK7 zymogen act | purified proKLK7, EDANS-DABCYL substrate fluorescence; scaled: vehicle 0, mature enzyme 100 | activation, % at 7 µM | actives 68% (n = 3,200);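 active means activation, as change over the incubation, above the mean of all tested compounds plus 3 SD, cut at about 13% in these data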
EDANS-DABCYL int – optically interferes with EDANS-DABCYL signal, flagging KLK7 hits | shares compounds with KLK7 zymogen act | EDANS-DABCYL substrate fluorescence interference, no enzyme, 4 h; solvent 0%, active enzyme control 100% | activation, % at 7 µM | actives 80% (n = 3,200) | AID 686952;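 active means activation above the all-compound mean plus 3 SD, ignoring values outside control-based bounds, cut at about 4.8% in these data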;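 further: value is the 4 h activation minus the activation read at time zero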
EDANS interf – optically interferes with EDANS-DABCYL fluorescence, kallikrein-7 activator counter-screen. EC50, µM. shares compounds with KLK7 zymogen act. EDANS-DABCYL peptide fluorescence interference, no enzyme. actives 20% (n = 250);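 active means compounds that raise the fluorescence signal in this interference counterscreen, with EC50 at or below 10 µM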;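 further: intact quenched peptide substrate alone read at 355 nm excitation and 520 nm emission; signal is fluorescence gain from T0 to T4 after four hours at room temperature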
Numbers stand for hits; . = inactive; / = not tested or not shown; + = active, no number.

SMILES | procasp7 counter | Neddylation inh | KLK7 zymogen act | proCasp3 act | proKLK7 act conf | EDANS-DABCYL int | others
Cc1ccc(/C=C2\Oc3c(ccc(O)c3CN3CCN(C)CC3)C2=O)cc1 | . | . | 57.5 | . | 31.1 | 25.2
COc1cc2c(cc1OC)CN(C(=O)c1ccc(S(=O)(=O)N3CCCC3)cc1)CC2 | . | . | . | . | / | /
CCOCCCn1c(=N)c(C(N)=S)cc2c(=O)n3cccc(C)c3nc21 | . | / | 28.6 | . | . | .
O=C(CCSC1=NCCCN1)c1ccc(F)cc1 | / | . | . | / | / | /
Nc1ncc(-c2ccc(F)cc2)nc1N1CCN(CCO)CC1 | / | / | 24 | / | . | 11
CC1(C)Cc2c(sc(NC(=O)c3ccc(C(=O)c4ccccc4)cc3)c2C#N)C(C)(C)N1 | . | . | 15 | . | . | 15
CC(C)(C)NC(=O)COc1coc(CN2CCN(Cc3ccccc3)CC2)cc1=O | . | . | . | . | / | /
CCCS(=O)(=O)NC(=O)C1(C)CCCN(C(=O)COc2ccccc2)C1 (stereo not given) | / | . | . | / | / | /
COCCn1c(=N)c(C(=O)NCCc2ccccc2)cc2c(=O)n3cccc(C)c3nc21 | . | / | . | . | / | /
O=C(Nc1ncccn1)c1ccc([N+](=O)[O-])o1 | . | / | 817 | . | 834 | 835
Cc1ccc2cc(S(=O)(=O)NCCC(=O)O)ccc2c1 | . | . | . | . | / | /
CCOC(=O)CC[C@@H]1CC[C@]2(CCCN(Cc3nccs3)C2)O1 | / | / | . | / | / | /
CCCCN(C(=O)c1ccc(N(C)S(=O)(=O)c2ccc(C)cc2)cc1)c1c(N)n(CC(C)C)c(=O)[nH]c1=O | / | . | . | / | / | /
CCN(CC)CCCNC(=O)CSc1nc2cccnc2n1C | / | / | . | / | / | /
Cc1cc(C)n2nc(SCC(=O)N3CCCC(C)C3)nc2n1 (stereo not given) | . | . | . | . | / | /
Cc1ccc(C2OC34CCCCCC3C(C#N)(C(=N)O4)C2(C#N)C#N)cc1 (stereo not given) | . | / | 16 | . | 29 | 34
Nc1c(-c2ccccc2)nc(Cl)nc1-c1ccccc1 | . | / | 42 | . | 78 | 78
COc1cccc(NC(=O)NNC(=O)CCc2ccc(O)c(O)c2)c1 | / | . | 19 | / | 13 | 16
Cc1ccc(S(=O)(=O)NC(C(=O)Oc2cc3oc(=O)cc(C)c3cc2Cl)C(C)C)cc1 (stereo not given) | . | / | 104 | . | 173 | 102
CSc1ccc(-c2cc(=O)c3ccccc3o2)cc1 | . | . | 66 | . | 68 | 76
CCOC(=O)c1cnn2c(C(F)(F)F)cc(-c3cn(C)nc3C)nc12 | . | / | 19.7 | . | 40.6 | 24.6 | EDANS interf=.
CN1CCN(C(=O)c2cc3nc(-c4ccco4)cc(C(F)(F)F)n3n2)CC1 | . | / | 30 | . | 17 | 11 | EDANS interf=.
COc1cccc(Nc2ccc(C(=O)O)cc2N)c1 | . | + | 30.3 | . | . | .
COC(=O)c1ccc2c(=O)n(CCCCCC(=O)NC3CCCCC3)c(=O)[nH]c2c1 | / | / | . | / | / | /
CC1OC(CCc2cccc(Cl)c2)Cc2[nH][nH]c(=O)c21 (stereo not given) | / | . | . | / | / | /
COc1ccc2oc(-c3ccccc3)cc(=O)c2c1 | / | / | 14 | / | . | .
Cc1ccc(CNC(=O)CN2c3cccc4cccc(c34)S2(=O)=O)cc1 | . | . | . | . | / | /
Cc1cc(NS(=O)(=O)c2ccc(NC(=O)/C=C/c3ccc(Br)cc3)cc2)no1 | . | . | . | . | / | /
Cn1c2nc(=O)[nH]c(=O)c-2cc2ccccc21 | / | / | 70 | / | 67 | 65
C=CCn1c(C(C)C)nc2ccccc21 | . | . | . | . | / | /

Source: PubChem
